An excerpt weighted towards active compounds, which were near 2.3% of everything screened.
TRPC6 act = mouse TRPC6 channel activators, primary screen, cell-based, HEK293, membrane potential dye. Short transient receptor potential channel 6 (Mus musculus), Q61143. HEK293-TRPC6 membrane potential dye fluorescence; active compounds read high. B-score at 10 µM. 310,000 compounds, 0.13% hits;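 active means B-score of the integrated fluorescence ratio above library mean plus 3 SD, and starting fluorescence ratio within library mean plus 5 SD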;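 further: higher score means more depolarization so channel activation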
Target sequence (Q61143 whole entry, looked up): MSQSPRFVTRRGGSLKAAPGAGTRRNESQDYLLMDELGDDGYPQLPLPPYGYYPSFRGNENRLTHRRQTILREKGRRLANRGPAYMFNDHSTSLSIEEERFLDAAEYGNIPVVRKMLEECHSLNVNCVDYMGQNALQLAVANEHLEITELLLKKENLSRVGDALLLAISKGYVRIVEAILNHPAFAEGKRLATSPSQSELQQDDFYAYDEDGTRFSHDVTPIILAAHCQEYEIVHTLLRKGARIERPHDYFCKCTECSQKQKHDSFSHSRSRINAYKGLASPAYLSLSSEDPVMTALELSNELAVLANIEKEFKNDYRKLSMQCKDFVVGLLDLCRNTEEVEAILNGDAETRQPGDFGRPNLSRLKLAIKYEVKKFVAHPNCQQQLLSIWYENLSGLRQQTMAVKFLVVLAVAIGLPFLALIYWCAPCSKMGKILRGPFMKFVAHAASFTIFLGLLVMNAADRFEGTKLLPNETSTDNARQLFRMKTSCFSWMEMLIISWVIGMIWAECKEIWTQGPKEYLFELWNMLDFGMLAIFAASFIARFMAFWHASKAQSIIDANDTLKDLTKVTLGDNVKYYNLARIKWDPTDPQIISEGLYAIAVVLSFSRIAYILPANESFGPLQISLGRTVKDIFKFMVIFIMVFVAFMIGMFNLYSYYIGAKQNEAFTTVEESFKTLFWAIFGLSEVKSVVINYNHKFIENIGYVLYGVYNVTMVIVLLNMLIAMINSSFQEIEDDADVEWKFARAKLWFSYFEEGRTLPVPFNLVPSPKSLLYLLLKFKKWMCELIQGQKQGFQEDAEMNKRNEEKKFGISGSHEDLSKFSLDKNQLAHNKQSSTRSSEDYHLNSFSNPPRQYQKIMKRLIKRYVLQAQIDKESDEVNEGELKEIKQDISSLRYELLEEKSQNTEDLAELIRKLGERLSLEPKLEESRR
TRPC4 potent = positive allosteric modulators of TRPC4, primary screen, cell-based, mouse TRPC4beta, HEK293 mu-opioid, Fluo-4 calcium. Short transient receptor potential channel 4 (Mus musculus), Q9QUQ5. DAMGO EC20, Fluo-4 Ca2+ flux; active compounds read high. B-score at 10 µM. 310,000 compounds, 0.42% hits;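 active means B-score of calcium response area above 5 SD of library B-scores, with initial fluorescence ratio within 5 SD of library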;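 further: B-score of integrated fluorescence ratio over time as area under calcium response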
DNA FID counter = compounds displacing fluorescent DNA intercalator, primary screen, artefact control for HCV NS3 helicase inhibitor project, biochemical, FID fluorescence; DNA fluorescent intercalator displacement; inhibition, % at 7.9 µM; 290,000 compounds, 0.17% hits; AID 1845, 2009; in the data active means inhibition above about 37%;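 further: 0% = vehicle and 100% = reference compound; higher means more ethidium bromide displaced from hairpin DNA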
TRPC4 block = inhibitors of mouse TRPC4 channel, primary screen, Fluo4 calcium, HEK293 TRPC4beta/mu-opioid cells; DAMGO-evoked Fluo4 calcium flux; active compounds read low; B-score at 10 µM; 300,000 compounds, 0.39% hits; Short transient receptor potential channel 4 (Mus musculus), Q9QUQ5;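 active means B-score over 3 SD under the library average, no early fluorescence shift, positive overall ratio signal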
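Assay system: HEK293 cells with stable TRPC4beta plus mu-opioid receptor expression. Dosing: single dose. Measured by: Fluo4 Ca2+ flux fluorescence. Also added: DAMGO in two steps, submaximal then maximal. Read-out: B score from integrated Fluo4 fluorescence ratio.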
TRPC4 agonist = activators of mouse TRPC4 channel, primary screen, Fluo4 calcium, HEK293 TRPC4beta/mu-opioid cells | AID 2237, 2010 | B-score at 10 µM | 310,000 compounds, 0.49% hits | Fluo4 calcium fluorescence; active compounds read high;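 active means B-score above 5 SD of library B-scores, and initial fluorescence ratio not above library mean plus 5 SD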;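 further: positive B-score marks a calcium rise read as TRPC4 activation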
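Assay system: HEK293 stable line with TRPC4beta plus mu-opioid receptor. Times: dye 45 min RT, read 110 s. Measured by: kinetic Fluo4 calcium fluorescence. Measure: B score of integrated ratio. Controls: assay buffer as low control, maximal DAMGO as high control.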
TRPC6 inh = mouse TRPC6 channel inhibitors, primary screen, cell-based, HEK293, membrane potential dye. ACh-evoked depolarization; active compounds read low. B-score at 10 µM. 310,000 compounds, 1.1% hits;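 active means B-score under library mean minus 3 SD, initial fluorescence not abnormally high, positive integrated signal ratio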;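 further: B-score derived from integrated fluorescence ratio over the kinetic read; more negative B-score means stronger inhibition of depolarization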
* marks the source's active call; other numbers are inactive results.

What do the screens show for `Cc1ccc(S(=O)(=O)c2cnc(-c3ccccc3)nc2N2CCN(C)CC2)cc1`?
TRPC6 act: inactive; TRPC4 potent: inactive; DNA FID counter: 12.0; TRPC4 block: -6*; TRPC4 agonist: inactive; TRPC6 inh: inactive

What do the screens show for `CN1CCN(CCCNC(=O)CN2C(=O)COc3ccccc32)CC1`?
TRPC6 act: inactive; TRPC4 potent: inactive; DNA FID counter: -2.2; TRPC4 block: -6*; TRPC4 agonist: inactive; TRPC6 inh: inactive

What do the screens show for `CN1CCC(=C2c3ccccc3CCc3sccc32)CC1`?
TRPC6 act: inactive; TRPC4 potent: inactive; DNA FID counter: 16.3; TRPC4 block: inactive; TRPC4 agonist: inactive; TRPC6 inh: -6.65*

What do the screens show for `Cc1c(C(=O)N2CCC(Cc3ccccc3)CC2)cccc1[N+](=O)[O-]`?
TRPC6 act: inactive; TRPC4 potent: inactive; DNA FID counter: -42.4; TRPC4 block: inactive; TRPC4 agonist: inactive; TRPC6 inh: inactive

Results for COc1ccc(-c2nn(-c3ccccc3)cc2CNCc2cccnc2)c(F)c1 ?
TRPC6 act: inactive; TRPC4 potent: inactive; DNA FID counter: 7.0; TRPC4 block: inactive; TRPC4 agonist: 103*; TRPC6 inh: inactive

Results for COc1ccc(C(C(=O)NC2CCCCC2)N(C(=O)Cc2c[nH]c3ccccc23)c2ccccc2C)cc1OC (configuration not stated) ?
TRPC6 act: inactive; TRPC4 potent: 11*; DNA FID counter: -1.6; TRPC4 block: inactive; TRPC4 agonist: inactive; TRPC6 inh: inactive

What do the screens show for `CC(=O)c1ccc(S(=O)(=O)N2CCC(NC(=O)c3ccccc3)CC2)cc1`?
TRPC6 act: inactive; TRPC4 potent: inactive; DNA FID counter: -12.0; TRPC4 block: inactive; TRPC4 agonist: inactive; TRPC6 inh: inactive

Results for CC1=C(C(=O)NCCN2CCN(C)CC2)C2(CCC(C)CC2)OC1=O (configuration not stated) ?
TRPC6 act: inactive; TRPC4 potent: 22*; DNA FID counter: 0.5; TRPC4 block: inactive; TRPC4 agonist: inactive; TRPC6 inh: inactive

Results for Brc1ccccc1OCCCCCN1CCOCC1 ?
TRPC6 act: inactive; TRPC4 potent: 11*; DNA FID counter: 8.4; TRPC4 block: inactive; TRPC4 agonist: inactive; TRPC6 inh: inactive

How did Cc1cc(NCCCN2CCOCC2)n2nc(C)c(-c3ccc(F)cc3)c2n1 do in these assays?
TRPC6 act: inactive; TRPC4 potent: inactive; DNA FID counter: 9.7; TRPC4 block: inactive; TRPC4 agonist: inactive; TRPC6 inh: inactive

What do the screens show for `O=C(Cn1nnnc1CN1CCOCC1)N1CCC(c2cccc(Cl)c2)C1` (configuration not stated)?
TRPC6 act: inactive; TRPC4 potent: inactive; DNA FID counter: -10.3; TRPC4 block: inactive; TRPC4 agonist: inactive; TRPC6 inh: inactive

How did O=C1CC(NS(=O)(=O)c2cccs2)CN1c1ccccc1 (configuration not stated) do in these assays?
TRPC6 act: inactive; TRPC4 potent: 18*; TRPC4 block: inactive; TRPC4 agonist: inactive; TRPC6 inh: inactive

Results for Nc1ncnc(Nc2cccc(C(F)(F)F)c2)n1 ?
TRPC6 act: inactive; TRPC4 potent: inactive; DNA FID counter: -2.0; TRPC4 block: inactive; TRPC4 agonist: inactive; TRPC6 inh: inactive

What do the screens show for `CN1CCc2c(C#N)c(N3CCCCC3)nc(NCc3ccccc3)c2C1`?
TRPC6 act: inactive; TRPC4 potent: 13*; DNA FID counter: 20.6; TRPC4 block: inactive; TRPC4 agonist: inactive; TRPC6 inh: inactive

How did Nc1nc(Nc2cccc(C(F)(F)F)c2)nc(C(F)(F)F)n1 do in these assays?
TRPC6 act: inactive; TRPC4 potent: inactive; DNA FID counter: 0.5; TRPC4 block: inactive; TRPC4 agonist: inactive; TRPC6 inh: -6.09*

Results for CCCn1cc(S(=O)(=O)c2ccc(F)cc2)c(=O)c2cc(OCC)ccc21 ?
TRPC6 act: inactive; TRPC4 potent: inactive; DNA FID counter: -22.7; TRPC4 block: inactive; TRPC4 agonist: inactive; TRPC6 inh: inactive

Results for Cc1ccsc1C1Nc2ccccc2-c2nc3ccccc3n21 (configuration not stated) ?
TRPC6 act: inactive; TRPC4 potent: inactive; DNA FID counter: -0.7; TRPC4 block: inactive; TRPC4 agonist: inactive; TRPC6 inh: inactive

What do the screens show for `COc1ccc(NC(=O)CN2CCN(C(=O)N3CCOCC3)CC2)cc1`?
TRPC6 act: inactive; TRPC4 potent: inactive; DNA FID counter: -1.5; TRPC4 block: inactive; TRPC4 agonist: inactive; TRPC6 inh: inactive

What do the screens show for `CC1(C)[C@@H](O)CC[C@]2(C)C3C(O)C=C4[C@H]5C[C@@](C)(C(=O)O)CC[C@]5(C)CC[C@]4(C)[C@]3(C)CC[C@@H]12` (some centres not stated)?
TRPC6 act: inactive; TRPC4 potent: inactive; TRPC4 block: -6*; TRPC4 agonist: 210*; TRPC6 inh: inactive

Results for COc1cc(OC)c(C2N(c3ccc(Cl)cc3)C(=O)C3CCCN32)cc1OC (configuration not stated) ?
TRPC6 act: inactive; TRPC4 potent: 12*; DNA FID counter: 0.0; TRPC4 block: inactive; TRPC4 agonist: inactive; TRPC6 inh: inactive

What do the screens show for `S=c1[nH]nc(-c2ccc(Cl)cc2Cl)n1-c1ccccc1`?
TRPC6 act: inactive; TRPC4 potent: inactive; DNA FID counter: -14.4; TRPC4 block: inactive; TRPC4 agonist: inactive; TRPC6 inh: inactive

What do the screens show for `Cc1ccc(/C=N\NC(=O)C2COc3cc4ccccc4cc3O2)o1` (configuration not stated)?
TRPC6 act: inactive; TRPC4 potent: inactive; DNA FID counter: -10.2; TRPC4 block: inactive; TRPC4 agonist: 112*; TRPC6 inh: inactive

Results for CC(C)CCNCC(O)CON=C1c2ccccc2-c2ccccc21 (configuration not stated) ?
TRPC6 act: inactive; TRPC4 potent: inactive; DNA FID counter: 35.3; TRPC4 block: inactive; TRPC4 agonist: 66*; TRPC6 inh: inactive

Bioassay records (PubChem BioAssay)
